Active and inactive are the calls of the source. No cut-off for these calls is given here. Square brackets hold non-standard residues; d marks the D form. Peptide text beside a SMILES is read from it. Dap = NC[C@H](N)C(=O)O
Experiments:
[1] = molecular target: Melanocortin receptor 4 (Mus musculus) (UniProt P56450); assay: Agonist activity at mouse melanocortin receptor 4 expressed in HEK293 cells assessed as stimulation of cAMP accumulation at 100 uM incubated for 2 hrs by cAMP Alpha-screen assay relative to control; format: functional, cell-based
Chain of Melanocortin receptor 4 (Mus musculus) (P56450 whole entry): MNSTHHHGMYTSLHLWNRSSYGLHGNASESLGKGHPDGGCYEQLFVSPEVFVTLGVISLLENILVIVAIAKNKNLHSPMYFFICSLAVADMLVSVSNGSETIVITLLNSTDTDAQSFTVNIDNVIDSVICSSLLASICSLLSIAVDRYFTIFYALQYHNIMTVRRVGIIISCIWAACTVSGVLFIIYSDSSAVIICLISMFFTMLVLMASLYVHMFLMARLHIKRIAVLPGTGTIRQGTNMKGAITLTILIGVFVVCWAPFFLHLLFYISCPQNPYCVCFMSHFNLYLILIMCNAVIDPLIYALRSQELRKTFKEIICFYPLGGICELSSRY

Melanocortin receptor 5 [2] = molecular target: T1, Melanocortin receptor 5 (Mus musculus, UniProt P41149); assay: Agonist activity at mouse melanocortin receptor 5 expressed in HEK293 cells assessed as stimulation of cAMP accumulation incubated for 2 hrs by cAMP Alpha-screen assay; format: functional, cell-based
T1 sequence (P41149 whole entry): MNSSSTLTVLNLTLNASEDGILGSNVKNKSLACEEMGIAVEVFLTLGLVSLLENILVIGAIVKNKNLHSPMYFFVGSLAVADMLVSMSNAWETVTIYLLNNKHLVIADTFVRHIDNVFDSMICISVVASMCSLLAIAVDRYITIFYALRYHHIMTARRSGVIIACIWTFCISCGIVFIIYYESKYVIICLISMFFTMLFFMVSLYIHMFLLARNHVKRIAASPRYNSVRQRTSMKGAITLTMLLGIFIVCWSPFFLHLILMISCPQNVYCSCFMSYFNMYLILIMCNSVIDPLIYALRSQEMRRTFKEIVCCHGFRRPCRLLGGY

[3] = molecular target: Melanocortin receptor 3 (Mus musculus) (UniProt P33033); assay: Agonist activity at mouse melanocortin receptor 3 expressed in HEK293 cells assessed as stimulation of cAMP accumulation at 100 uM incubated for 2 hrs by cAMP Alpha-screen assay relative to control; format: functional, cell-based
Chain of Melanocortin receptor 3 (Mus musculus) (P33033 whole entry): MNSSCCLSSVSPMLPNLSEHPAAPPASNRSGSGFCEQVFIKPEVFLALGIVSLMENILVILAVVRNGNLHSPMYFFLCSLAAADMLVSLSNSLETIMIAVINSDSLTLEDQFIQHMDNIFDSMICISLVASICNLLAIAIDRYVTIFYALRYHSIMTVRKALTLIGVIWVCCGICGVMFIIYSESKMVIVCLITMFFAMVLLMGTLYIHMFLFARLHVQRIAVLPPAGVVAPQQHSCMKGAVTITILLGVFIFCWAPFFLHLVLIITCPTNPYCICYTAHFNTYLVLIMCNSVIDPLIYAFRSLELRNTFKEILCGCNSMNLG

[4] = molecular target: Melanocyte-stimulating hormone receptor (Mus musculus) (UniProt Q01727); assay: Agonist activity at mouse melanocortin receptor 1 expressed in HEK293 cells assessed as stimulation of cAMP accumulation at 100 uM incubated for 2 hrs by cAMP Alpha-screen assay relative to control; format: functional, cell-based
Chain of Melanocyte-stimulating hormone receptor (Mus musculus) (Q01727 whole entry, looked up): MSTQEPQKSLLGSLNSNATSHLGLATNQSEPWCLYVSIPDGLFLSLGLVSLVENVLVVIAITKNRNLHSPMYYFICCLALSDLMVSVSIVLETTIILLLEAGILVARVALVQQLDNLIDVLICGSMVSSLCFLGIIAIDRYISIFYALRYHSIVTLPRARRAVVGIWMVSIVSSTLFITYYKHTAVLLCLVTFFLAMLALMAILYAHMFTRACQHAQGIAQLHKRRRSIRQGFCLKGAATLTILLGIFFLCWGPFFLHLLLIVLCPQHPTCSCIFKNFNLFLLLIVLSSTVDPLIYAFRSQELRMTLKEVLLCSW

Melanocortin receptor 4 [5] = molecular target: T2, Melanocortin receptor 4 (Homo sapiens, UniProt P32245); assay: Inverse agonist activity at human melanocortin receptor 4 expressed in HEK293 cells assessed as inhibition of basal cAMP accumulation incubated for 2 hrs by cAMP Alpha-screen assay; format: functional, cell-based
T2 sequence (P32245 whole entry): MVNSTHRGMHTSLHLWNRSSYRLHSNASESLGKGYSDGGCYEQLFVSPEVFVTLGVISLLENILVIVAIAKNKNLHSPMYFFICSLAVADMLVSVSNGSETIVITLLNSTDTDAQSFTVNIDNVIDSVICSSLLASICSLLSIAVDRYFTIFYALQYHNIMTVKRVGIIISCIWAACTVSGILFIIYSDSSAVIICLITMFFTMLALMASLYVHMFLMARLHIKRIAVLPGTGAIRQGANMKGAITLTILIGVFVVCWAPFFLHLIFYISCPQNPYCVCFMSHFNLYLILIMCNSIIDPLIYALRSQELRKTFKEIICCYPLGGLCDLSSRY
In short: (§1)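 AlphaScreen cAMP assay in stably transfected HEK293 cells, with 10,000 cells/well in IBMX-containing HBSS/HEPES buffer pH 7.4. Peptide alone, up to 100 μM, 2 h at room temperature in the dark, then 2 h lysis/detection. Inverse agonism taken as percent decrease of cAMP from basal, relative to maximal NDP-MSH signal, at 100 μM. Duplicates, three independent experiments.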

Melanocortin receptor 3 [6] = molecular target: T3, Melanocortin receptor 3 (Mus musculus, UniProt P33033); assay: Agonist activity at mouse melanocortin receptor 3 expressed in HEK293 cells assessed as stimulation of cAMP accumulation incubated for 2 hrs by cAMP Alpha-screen assay; format: functional, cell-based
T3 sequence (P33033 whole entry): as the sequence (P33033 whole entry) above

Melanocortin receptor 3 [7] = molecular target: T3, Melanocortin receptor 3; assay: Antagonist activity at mouse melanocortin receptor 3 expressed in HEK293 cells assessed as inhibition of NDP-MSH-induced cAMP accumulation incubated for 2 hrs by cAMP Alpha-screen assay based Schild analysis; format: functional, cell-based; details: read-out: pA2 (converted)
In short: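 NDP-MSH (10−6 to 10−12) plus antagonist at 10,000, 5,000, 1,000 and 500 nM, 2 h dark at room temperature. AlphaScreen cAMP read after lysis/bead step 2 h. Schild pA2; duplicates, at least three independent experiments.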

[8] = molecular target: T4, Melanocyte-stimulating hormone receptor (Mus musculus, UniProt Q01727); assay: Displacement of [125I]-NDP-MSH from mouse melanocortin receptor 1 expressed in HEK293 cell mebranes incubated for 1 hr by automatic gamma counting method; format: cell-based
T4 sequence (Q01727 whole entry): as the sequence (Q01727 whole entry, looked up) above
In short: (§2)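 Cells washed, lysed 10 min with 0.1 M NaOH/1% Triton X-100, then gamma-counted. Specific binding defined with unlabelled NDP-MSH and normalized to it. Duplicate wells, two experiments. IC50 by non-linear fit. Fold difference taken relative to the Asn-parent macrocycle control.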

Melanocortin receptor 4 [9] = molecular target: T2, Melanocortin receptor 4; assay: Ratio of IC50 for MDE6-82-3c to IC50 for test compound for displacement of [125I]-NDP-MSH from human melanocortin receptor 4 expressed in HEK293 cell membranes incubated for 1 hr by automatic gamma counting method; in short: as §2
Melanocortin receptor 3 [10] = molecular target: T3, Melanocortin receptor 3; assay: Displacement of [125I]-NDP-MSH from mouse melanocortin receptor 3 expressed in HEK293 cell mebranes incubated for 1 hr by automatic gamma counting method; format: cell-based
Melanocortin receptor 5 [11] = molecular target: T1, Melanocortin receptor 5; assay: Displacement of [125I]-NDP-MSH from mouse melanocortin receptor 5 expressed in HEK293 cell mebranes incubated for 1 hr by automatic gamma counting method; format: cell-based
Melanocortin receptor 4 [12] = molecular target: T5, Melanocortin receptor 4 (Mus musculus, UniProt P56450); assay: Agonist activity at mouse melanocortin receptor 4 expressed in HEK293 cells assessed as stimulation of cAMP accumulation incubated for 2 hrs by cAMP Alpha-screen assay; format: functional, cell-based
T5 sequence (P56450 whole entry): as the sequence (P56450 whole entry) above

[13] = molecular target: Melanocortin receptor 4 (Mus musculus) (UniProt P56450); assay: Ratio of IC50 for MDE6-82-3c to IC50 for test compound for displacement of [125I]-NDP-MSH from mouse melanocortin receptor 4 expressed in HEK293 cell mebranes incubated for 1 hr by automatic gamma counting method; in short: as §2
[14] = molecular target: Melanocortin receptor 5 (Mus musculus) (UniProt P41149); assay: Inverse agonist activity at mouse melanocortin receptor 5 expressed in HEK293 cells assessed as inhibition of basal cAMP accumulation incubated for 2 hrs by cAMP Alpha-screen assay relative to control; format: functional, cell-based; details: concentration not given here; in short: as §1
Chain of Melanocortin receptor 5 (Mus musculus) (P41149 whole entry): as the sequence (P41149 whole entry) above

Melanocortin receptor 4 [15] = molecular target: T5, Melanocortin receptor 4; assay: Antagonist activity at mouse melanocortin receptor 4 expressed in HEK293 cells assessed as inhibition of NDP-MSH-induced cAMP accumulation incubated for 2 hrs by cAMP Alpha-screen assay based Schild analysis; format: functional, cell-based; details: read-out: pA2 (converted)
Melanocortin receptor 4 [16] = molecular target: T2, Melanocortin receptor 4; assay: Antagonist activity at human melanocortin receptor 4 expressed in HEK293 cells assessed as inhibition of NDP-MSH-induced cAMP accumulation incubated for 2 hrs by cAMP Alpha-screen assay based Schild analysis; format: functional, cell-based; details: read-out: pA2 (converted)
[17] = molecular target: Melanocortin receptor 3 (Mus musculus) (UniProt P33033); assay: Ratio of IC50 for MDE6-82-1c to IC50 for test compound for displacement of [125I]-NDP-MSH from mouse melanocortin receptor 3 expressed in HEK293 cell mebranes incubated for 1 hr by automatic gamma counting method
In short: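 Whole stably transfected HEK293 cells (>90% confluent) incubated 1 h at 37°C, 5% CO2, in DMEM with 0.1% BSA. […] Cells washed, lysed with NaOH/Triton X-100, and counted by gamma counter. Specific binding normalized to nonradioactive NDP-MSH. IC50 from duplicates in two experiments (mean ± SD). Fold difference taken against the Dap-containing parent control.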

Melanocortin receptor 4 [18] = molecular target: T2, Melanocortin receptor 4; assay: Ratio of IC50 for MDE6-82-1c to IC50 for test compound for displacement of [125I]-NDP-MSH from human melanocortin receptor 4 […] incubated for 1 hr by automatic gamma counting method; format: cell membranes
[19] = molecular target: Melanocortin receptor 4 (Mus musculus) (UniProt P56450); assay: Ratio of IC50 for MDE6-82-1c to IC50 for test compound for displacement of [125I]-NDP-MSH from mouse melanocortin receptor 4 […] incubated for 1 hr by automatic gamma counting method
[20] = molecular target: Melanocyte-stimulating hormone receptor (Mus musculus) (UniProt Q01727); assay: Ratio of IC50 for MDE6-82-1c to IC50 for test compound for displacement of [125I]-NDP-MSH from mouse melanocortin receptor 1 […] incubated for 1 hr by automatic gamma counting method
[21] = molecular target: Melanocortin receptor 5 (Mus musculus) (UniProt P41149); assay: Ratio of IC50 for MDE6-82-1c to IC50 for test compound for displacement of [125I]-NDP-MSH from mouse melanocortin receptor 5 […] incubated for 1 hr by automatic gamma counting method
[22] = molecular target: Melanocortin receptor 5 (Mus musculus) (UniProt P41149); assay: Ratio of IC50 for MDE6-82-3c to IC50 for test compound for displacement of [125I]-NDP-MSH from mouse melanocortin receptor 5 expressed in HEK293 cell mebranes incubated for 1 hr by automatic gamma counting method; in short: as §2
[23] = molecular target: Melanocortin receptor 3 (Mus musculus) (UniProt P33033); assay: Ratio of IC50 for MDE6-82-3c to IC50 for test compound for displacement of [125I]-NDP-MSH from mouse melanocortin receptor 3 expressed in HEK293 cell mebranes incubated for 1 hr by automatic gamma counting method; in short: as §2
[24] = molecular target: Melanocyte-stimulating hormone receptor (Mus musculus) (UniProt Q01727); assay: Ratio of IC50 for MDE6-82-3c to IC50 for test compound for displacement of [125I]-NDP-MSH from mouse melanocortin receptor 1 expressed in HEK293 cell mebranes incubated for 1 hr by automatic gamma counting method; in short: as §2
[25] = molecular target: Melanocortin receptor 5 (Mus musculus) (UniProt P41149); assay: Inverse agonist activity at mouse melanocortin receptor 5 expressed in HEK293 cells assessed as inhibition of basal cAMP accumulation at 100 uM incubated for 2 hrs by cAMP Alpha-screen assay relative to control; format: functional, cell-based; in short: as §1
[26] = molecular target: T4, Melanocyte-stimulating hormone receptor; assay: Agonist activity at mouse melanocortin receptor 1 expressed in HEK293 cells assessed as stimulation of cAMP accumulation incubated for 2 hrs by cAMP Alpha-screen assay; format: functional, cell-based

Row | Compound | Activity [1] | EC50 (Melanocortin receptor 5 [2]) | Activity [4] | Activity (Melanocortin receptor 4 [5]) | EC50 (Melanocortin receptor 3 [6]) | Ratio IC50 (Melanocortin receptor 4 [9]) | IC50 (Melanocortin receptor 5 [11]) | EC50 (Melanocortin receptor 4 [12]) | Ratio IC50 [13] | Ratio IC50 [17] | Ratio IC50 (Melanocortin receptor 4 [18]) | Ratio IC50 [19] | Ratio IC50 [20] | also measured
1 | CC(C)[C@@H]1NC(=O)[C@H](CN)NC(=O)[C@H](Cc2ccccc2)NC(=O)[C@H](Cc2ccccc2)NC(=O)[C@H](CCCNC(=N)N)NC(=O)[C@@H]2CCCN2C(=O)[C@H]2CCCN2C(=O)[C@H](Cc2ccccc2)NC1=O | 37% | > 100 µM | 79% | Active | – | – | – | – | – | – | – | – | – | Activity [3]: 27%
2 | C[C@@H]1NC(=O)[C@H](CC(N)=O)NC(=O)[C@H](Cc2ccccc2)NC(=O)[C@H](Cc2ccccc2)NC(=O)[C@H](Cc2c[nH]cn2)NC(=O)[C@@H]2CCCN2C(=O)[C@H]2CCCN2C(=O)[C@H](Cc2ccccc2)NC1=O | – | > 100 µM | 23% | Active | > 100 µM | 300 | > 100 µM | > 100 µM | 300 | – | – | – | – | Kb (Melanocortin receptor 3 [7]): > 10 µM; IC50 [8]: > 100 µM; IC50 (Melanocortin receptor 3 [10]): > 100 µM
3 | C[C@@H]1NC(=O)[C@H](CC(N)=O)NC(=O)[C@H](Cc2ccccc2)NC(=O)[C@H](Cc2ccccc2)NC(=O)[C@H](CCCNC(=N)N)NC(=O)[C@@H]2CCCN2C(=O)[C@H]2CCCN2C(=O)[C@H](Cc2ccccc2)NC1=O | – | – | – | – | – | – | – | – | – | – | – | – | – | inhibition [14]: 10%
4 | C[C@@H]1NC(=O)[C@H](CN)NC(=O)[C@H](Cc2ccccc2)NC(=O)[C@H](Cc2ccccc2)NC(=O)[C@H](CCCNC(=N)N)NC(=O)[C@@H]2CCCN2C(=O)[C@H]2CCCN2C(=O)[C@H](Cc2ccccc2)NC1=O | – | – | – | Active | – | – | – | – | – | – | – | – | – | inhibition [14]: 15%
5 | C[C@@H]1NC(=O)[C@H](CN)NC(=O)[C@H](Cc2ccccc2)NC(=O)[C@H](Cc2ccccc2)NC(=O)[C@H](CS)NC(=O)[C@@H]2CCCN2C(=O)[C@H]2CCCN2C(=O)[C@H](Cc2ccccc2)NC1=O (cyclo(PCFF[Dap]AF[dP])) | 42% | > 100 µM | – | inactive | – | – | > 100 µM | – | – | 15 | 2100 | 5200 | 6 | Kb (Melanocortin receptor 4 [15]): > 10 µM; Kb (Melanocortin receptor 3 [7]): > 10 µM; Activity [3]: 29%; Kb (Melanocortin receptor 4 [16]): > 10 µM
6 | C[C@@H]1NC(=O)[C@H](CN)NC(=O)[C@H](Cc2ccccc2)NC(=O)[C@H](Cc2ccccc2)NC(=O)[C@H](Cc2c[nH]cn2)NC(=O)[C@@H]2CCCN2C(=O)[C@H]2CCCN2C(=O)[C@H](Cc2ccccc2)NC1=O (cyclo(PHFF[Dap]AF[dP])) | – | > 100 µM | 56% | inactive | > 100 µM | – | – | > 100 µM | – | 5 | 400 | 500 | 5 | Ratio IC50 [21]: 7
7 | CC(C)[C@@H]1NC(=O)[C@H](CC(N)=O)NC(=O)[C@H](Cc2ccccc2)NC(=O)[C@H](Cc2ccccc2)NC(=O)[C@H](CCCNC(=N)N)NC(=O)[C@@H]2CCCN2C(=O)[C@H]2CCCN2C(=O)[C@H](Cc2ccccc2)NC1=O (cyclo(PRFFNVF[dP])) | 16% | > 100 µM | 23% | Active | > 100 µM | 3 | – | – | 2 | – | – | – | – | Ratio IC50 [22]: 2; Ratio IC50 [23]: 3; Ratio IC50 [24]: 2
8 | C[C@@H]1NC(=O)[C@H](CC(N)=O)NC(=O)[C@H](Cc2ccccc2)NC(=O)[C@H](Cc2ccc(O)cc2)NC(=O)[C@H](CCCNC(=N)N)NC(=O)[C@@H]2CCCN2C(=O)[C@H]2CCCN2C(=O)[C@H](Cc2ccccc2)NC1=O (cyclo(PRYFNAF[dP])) | – | – | – | Active | > 100 µM | 2000 | > 100 µM | > 100 µM | 100 | – | – | – | – | IC50 [8]: > 100 µM; inhibition [25]: 35%; IC50 (Melanocortin receptor 3 [10]): > 100 µM; EC50 [26]: > 100 µM
9 | C[C@@H]1NC(=O)[C@H](CN)NC(=O)[C@H](Cc2ccccc2)NC(=O)[C@H](Cc2ccc(O)cc2)NC(=O)[C@H](CCCNC(=N)N)NC(=O)[C@@H]2CCCN2C(=O)[C@H]2CCCN2C(=O)[C@H](Cc2ccccc2)NC1=O (cyclo(RYF[Dap]AF[dP]P)) | – | > 100 µM | 48% | Active | > 100 µM | – | – | > 100 µM | – | 9 | 100 | 70 | 4 | Ratio IC50 [21]: 20
